Results published in ChEMBL document CHEMBL1147841, “Synthesis and biological study of 2-amino-4-aryl-5-chloropyrimidine analogues as inhibitors of VEGFR-2 and cyclin dependent kinase 1 (CDK1)” (Bioorg Med Chem Lett, 2007).

Experiments:
[1] = Bioavailability in Sprague-Dawley rat at 10 mg/kg, po; format: ADME, organism-based; conditions: in vivo
How it was run: (§1)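 Male Sprague-Dawley rats were given single doses orally at 10 mg/kg in 0.5% Methocel and intravenously at 2 mg/kg in 10% Solutol. Plasma concentrations were followed to derive AUC (µM h), Cmax (µM), half-life (h), clearance (mL/min/kg), steady-state volume of distribution (L/kg) and oral bioavailability (%).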

[2] = biological target: Cyclin-dependent kinase 1 (Homo sapiens, UniProt P06493); test: Inhibition of CDK1
[3] = Cmax in Sprague-Dawley rat at 10 mg/kg, po; format: ADME, organism-based; design: dose 10 mg/kg, route oral; conditions: in vivo; how it was run: as §1
[4] = Half life in Sprague-Dawley rat at 10 mg/kg, po; format: ADME, organism-based; design: dose 10 mg/kg, route oral; conditions: in vivo; how it was run: as §1
[5] = Clearance in Sprague-Dawley rat; format: ADME, organism-based; conditions: in vivo; how it was run: as §1
[6] = Cmax in Sprague-Dawley rat at 2 mg/kg, iv; format: ADME, organism-based; design: dose 2 mg/kg, route intravenous; conditions: in vivo; how it was run: as §1
[7] = Volume of distribution at steady state in Sprague-Dawley rat; format: ADME, organism-based; conditions: in vivo, read-out: Vss; how it was run: as §1
[8] = Half life in Sprague-Dawley rat at 2 mg/kg, iv; format: ADME, organism-based; design: dose 2 mg/kg, route intravenous; conditions: in vivo; how it was run: as §1
HeLa = test: Antiproliferative activity against human HeLa cells; format: functional, cell-based
[9] = biological target: Vascular endothelial growth factor receptor 2 (Homo sapiens, UniProt P35968); test: Inhibition of VEGFR2
A-375 = test: Antiproliferative activity against human A375 cells; format: functional, cell-based
[10] = AUC in Sprague-Dawley rat at 2 mg/kg, iv; format: ADME, organism-based; design: dose 2 mg/kg, route intravenous; conditions: plasma; how it was run: as §1
HCT-116 = test: Antiproliferative activity against human HCT116 cells; format: functional, cell-based
[11] = AUC in Sprague-Dawley rat at 10 mg/kg, po; format: ADME, organism-based; design: dose 10 mg/kg, route oral; conditions: plasma; how it was run: as §1

Sequence of Vascular endothelial growth factor receptor 2 (P35968 whole entry): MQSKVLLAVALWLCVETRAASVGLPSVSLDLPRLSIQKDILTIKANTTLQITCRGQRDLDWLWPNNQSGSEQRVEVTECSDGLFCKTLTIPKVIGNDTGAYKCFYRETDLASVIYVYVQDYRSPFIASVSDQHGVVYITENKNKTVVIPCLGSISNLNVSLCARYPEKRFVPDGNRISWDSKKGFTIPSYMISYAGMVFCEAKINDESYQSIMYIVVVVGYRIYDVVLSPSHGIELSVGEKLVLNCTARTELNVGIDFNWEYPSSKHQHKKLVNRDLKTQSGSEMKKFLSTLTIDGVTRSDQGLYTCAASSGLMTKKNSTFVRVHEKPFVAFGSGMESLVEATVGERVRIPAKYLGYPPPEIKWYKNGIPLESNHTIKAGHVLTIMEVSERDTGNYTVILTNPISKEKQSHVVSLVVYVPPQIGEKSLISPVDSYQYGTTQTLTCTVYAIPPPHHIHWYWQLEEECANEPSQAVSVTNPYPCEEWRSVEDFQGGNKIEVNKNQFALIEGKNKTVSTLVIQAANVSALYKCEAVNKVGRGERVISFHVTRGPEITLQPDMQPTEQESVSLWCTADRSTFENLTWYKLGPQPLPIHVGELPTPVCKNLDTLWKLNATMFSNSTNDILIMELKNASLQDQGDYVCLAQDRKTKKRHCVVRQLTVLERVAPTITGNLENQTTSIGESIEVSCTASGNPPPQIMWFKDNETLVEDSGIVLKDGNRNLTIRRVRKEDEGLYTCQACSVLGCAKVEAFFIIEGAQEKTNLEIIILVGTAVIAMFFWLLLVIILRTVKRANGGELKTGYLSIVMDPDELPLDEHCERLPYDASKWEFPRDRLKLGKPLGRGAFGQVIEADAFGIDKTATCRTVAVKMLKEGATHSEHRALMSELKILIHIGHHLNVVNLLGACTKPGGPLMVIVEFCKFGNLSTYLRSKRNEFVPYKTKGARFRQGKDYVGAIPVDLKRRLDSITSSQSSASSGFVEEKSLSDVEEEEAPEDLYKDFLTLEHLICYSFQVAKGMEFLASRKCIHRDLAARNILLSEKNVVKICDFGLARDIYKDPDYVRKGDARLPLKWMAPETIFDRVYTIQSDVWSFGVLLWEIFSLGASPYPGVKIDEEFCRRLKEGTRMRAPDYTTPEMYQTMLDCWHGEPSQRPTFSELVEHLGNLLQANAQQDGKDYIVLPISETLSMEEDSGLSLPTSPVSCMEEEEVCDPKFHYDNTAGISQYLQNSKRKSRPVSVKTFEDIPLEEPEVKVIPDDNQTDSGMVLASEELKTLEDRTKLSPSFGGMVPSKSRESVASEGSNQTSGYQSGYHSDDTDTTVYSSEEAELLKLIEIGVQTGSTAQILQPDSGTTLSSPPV
Sequence of Cyclin-dependent kinase 1 (P06493 whole entry): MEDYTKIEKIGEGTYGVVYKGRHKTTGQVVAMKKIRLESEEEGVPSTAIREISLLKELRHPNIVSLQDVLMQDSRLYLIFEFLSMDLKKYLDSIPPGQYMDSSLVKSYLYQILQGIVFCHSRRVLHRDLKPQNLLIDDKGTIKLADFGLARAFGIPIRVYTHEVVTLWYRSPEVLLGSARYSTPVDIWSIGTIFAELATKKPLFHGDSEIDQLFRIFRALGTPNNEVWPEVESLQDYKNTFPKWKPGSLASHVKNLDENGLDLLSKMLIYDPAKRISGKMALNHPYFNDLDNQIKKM

Structure (SMILES)	bioavailability [1]	IC50 [2]	Cmax [3]	half-life [4]	clearance [5]	Cmax [6]	Vd [7]	half-life [8]	IC50 (HeLa)	IC50 [9]	IC50 (A-375)	AUC [10]	IC50 (HCT-116)	AUC [11]
Cc1nc(C)c(-c2nc(Nc3ccc(CCN(C)C)cc3)ncc2Cl)s1		0.439 µM							0.431 µM	0.797 µM	0.399 µM		0.391 µM	
CNCCc1ccc(Nc2ncc(Cl)c(-c3ccc(C(C)(C)N)cc3)n2)cc1		1.06 µM							0.542 µM	0.033 µM	0.175 µM		0.885 µM	
CN(C)CCc1ccc(Nc2ncc(Cl)c(-c3ccc4[nH]ccc4c3)n2)cc1		0.847 µM							0.596 µM	0.103 µM	0.03 µM		0.321 µM	
CC(C)(N)c1ccc(-c2nc(Nc3ccc(CCN4CCCC4)cc3)ncc2Cl)cc1		0.808 µM							0.339 µM	0.026 µM	0.247 µM		0.359 µM	
CC(C)(N)c1ccc(-c2nc(Nc3ccc(CCO)cc3)ncc2Cl)cc1	55%	0.687 µM	1110 nM	4.5 h	34 mL/min/kg	1430 nM	10.7 L/kg	4.9 h	2.92 µM	0.069 µM	1.37 µM	2.77 µM·h	1.6 µM	7.65 µM·h
CN(C)CCc1ccc(Nc2ncc(Cl)c(-c3cccc4cc[nH]c34)n2)cc1		0.334 µM							1.29 µM	0.455 µM	0.774 µM		0.47 µM	
CN(C)CCc1ccc(Nc2ncc(Cl)c(-c3cccs3)n2)cc1		0.461 µM							1.24 µM	0.159 µM	0.016 µM		0.228 µM	
CN(C)CCc1ccc(Nc2ncc(Cl)c(-c3ccc(C(C)(C)N)cc3)n2)cc1		1.14 µM							0.5 µM	0.019 µM	0.163 µM		1.68 µM	
CN(C)CCc1ccc(Nc2ncc(Cl)c(-c3ccc4cc[nH]c4c3)n2)cc1		1.77 µM							0.472 µM	0.015 µM	0.336 µM		0.446 µM	
CC(C)(N)c1ccc(-c2nc(Nc3cccc(Br)c3)ncc2Cl)cc1		1.04 µM							3.35 µM	0.348 µM	2.61 µM		3.69 µM	
CC(C)(N)c1ccc(-c2nc(Nc3ccc(CCN4CCOCC4)cc3)ncc2Cl)cc1		2.77 µM							3.01 µM	0.148 µM	3.17 µM		3.22 µM	

The remaining lines, values ahead:

bioavailability [1]	IC50 [2]	Cmax [3]	half-life [4]	clearance [5]	Cmax [6]	Vd [7]	half-life [8]	IC50 (HeLa)	IC50 [9]	IC50 (A-375)	AUC [10]	IC50 (HCT-116)	AUC [11]	Structure (SMILES)
70%	1.54 µM	720 nM	2.6 h	51 mL/min/kg	670 nM	16.3 L/kg	3.9 h	0.973 µM	0.016 µM	1.97 µM	1.63 µM·h	1.68 µM	5.74 µM·h	Clc1cnc(Nc2ccc(CCN3CCCC3)cc2)nc1-c1ccc2cc[nH]c2c1
	0.048 µM							0.075 µM	0.007 µM	0.05 µM		0.084 µM		CN(C)CCc1ccc(Nc2ncc(Cl)c(-c3c[nH]c4ccccc34)n2)cc1
40%	1.24 µM	590 nM	4.6 h	25 mL/min/kg	960 nM	10.1 L/kg	5.8 h	2.08 µM	0.037 µM	2.57 µM	3.06 µM·h	2.45 µM	6.12 µM·h	CCN1CCN(CCc2ccc(Nc3ncc(Cl)c(-c4ccc5cc[nH]c5c4)n3)cc2)CC1
	0.18 µM							3.33 µM	0.007 µM	3.93 µM		3.05 µM		CN1CCN(CCc2ccc(Nc3ncc(Cl)c(-c4c[nH]c5ccccc45)n3)cc2)CC1
	1.61 µM							0.811 µM	0.076 µM	0.868 µM		1.3 µM		CN1CCN(CCc2ccc(Nc3ncc(Cl)c(-c4ccc(C(C)(C)N)cc4)n3)cc2)CC1
	0.54 µM							0.292 µM	0.216 µM	0.21 µM		0.084 µM		CN(C)CCc1ccc(Nc2ncc(Cl)c(-c3cccc4[nH]ccc34)n2)cc1
	0.781 µM							3.06 µM	0.314 µM	3.97 µM		3.76 µM		CN(C)CCc1ccc(Nc2ncc(Cl)c(-c3n[nH]c4ccccc34)n2)cc1
